In ChEMBL document CHEMBL6177979, “Exploring the Phototherapeutic Applications of Mitochondria-Targeted COUPY Photocages of Antitumor Drugs” (J Med Chem, 2025):
Calls of active or inactive are those of the source. The calls are words filed in the database; no cut-off is given here.

How the values were obtained:
HeLa [1] = test: Photocytotoxicity in human HeLa cells assessed as reduction in cell viability irradiated with 550 nm 4 mW/cm^-2 green-yellow LED light for 1 hr and measured after 48 hrs in presence of 4-PBA by MTT assay; format: toxicity, cell-based; conditions: 49 h
How it was run: (§1)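 HeLa or U87-MG cells seeded at 5000/well in DMEM with 10% FBS and 1% penicillin-streptomycin, grown 24 h. Compound added at 0–200 μM final (0.5% DMSO) for 1 h at 37 °C in the dark. Then 1 h dark or 550 nm pulsed LED (4 mW/cm2, 1 min on/1 min off; 7.2 J cm–2). Medium refreshed, 48 h incubation, MTT read-out. IC50 from sigmoidal dose–response curves, n = 3.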

[2] = Photochemical property of compound assessed as uncaging quantum yields; format: physicochemical
How it was run: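 Uncaging quantum yields derived from photon flux (DAE actinometry) together with photolysis rate parameters. Photolysis run in PBS/ACN 8:2 at 37 °C under a 530 nm-centred LED.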

HeLa [3] = test: Photocytotoxicity in human HeLa cells assessed as reduction in cell viability irradiated with 550 nm 4 mW/cm^-2 green-yellow LED light for 1 hr and measured after 48 hrs in presence of CLB by MTT assay; format: toxicity, cell-based; conditions: 49 h; how it was run: as §1
[4] = Drug uptake in human HeLa cells assessed as increase in fluorescence intensity at 1 uM incubated for 30 mins by DAPI staining based confocal microscopic analysis; format: ADME, cell-based; conditions: 0.5 h
How it was run: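 HeLa cells seeded on glass-bottom dishes in DMEM with 10% FBS. After 24 h, incubated 30 min at 37 °C with compound (1 μM) in supplemented DMEM. Washed three times with DPBS, kept in phenol red-free low-glucose DMEM, imaged live by confocal with 561 nm excitation and 570–670 nm detection.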

[5] = Induction of ROS generation in PBS buffer assessed as increase in singlet oxygen by measuring increase in SOSG fluorescence intensity at 10 uM irradiated with green light 505 nm 100 mW/cm2 for 15 mins by SOSG probe based analysis; format: functional
How it was run: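 Cell-free fluorogenic probe test. Compound (10 μM) in PBS with 2% DMSO plus SOSG (5 μM, singlet oxygen) or DHR123 (10 μM, superoxide), irradiated with green LED light (505 ± 35 nm, 100 mW cm–2), with the rise in probe fluorescence followed. Positive references were Rose Bengal (SOSG) and methylene blue (DHR123). Scavenger controls used sodium azide-saturated PBS (singlet oxygen) or tiron-saturated PBS (superoxide).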

[6] = Drug localization in […] of human HeLa cells at 1 uM incubated for 30 mins by Lysotracker green dye based confocal scanning microscopic analysis; format: ADME, subcellular; conditions: 0.5 h
How it was run: (§2)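 HeLa cells incubated with compound (1 μM) for 30 min at 37 °C in nonsupplemented DMEM. LysoTracker Green FM added for the last 5 min and WGA Alexa Fluor 633 for the last 20 min. Cells washed with DPBS and imaged live by confocal at 37 °C: compound excited at 561 nm (570–670 nm), LTG at 488 nm, WGA at 633 nm. Pearson's coefficient from 5 stacks, about 25 cells each.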

[7] = Drug localization in lysosome of human HeLa cells at 1 uM incubated for 30 mins by Lysotracker green dye based analysis; format: ADME, subcellular; conditions: 0.5 h; how it was run: as §2
[8] = Induction of singlet oxygen quantum yield under irradiation with green light 505 nm 100 mW/cm2 by; format: functional
How it was run: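 Singlet oxygen quantum yield measured in air-saturated DCM (bubbled 15 min). DPBF trap at ~1.0 absorbance (50 μM); compound absorbance set to 0.06 at 505 nm. Irradiated with LED at 505 ± 35 nm, 100 mW cm–2.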

[9] = Photophysical property of the compound assessed as fluorescence quantum yield; format: physicochemical
How it was run: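 Fluorescence quantum yield by the comparative method against cresyl violet in ethanol (ΦF 0.54). Optically matched solutions with absorbance below 0.1 at 540 nm excitation. Calculated from integrated emission, absorbance and refractive indexes.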

HeLa [10] = test: Photocytotoxicity in human HeLa cells assessed as reduction in cell viability irradiated with 550 nm 4 mW/cm^-2 green-yellow LED light for 1 hr and measured after 48 hrs by MTT assay; format: toxicity, cell-based; conditions: 49 h; how it was run: as §1
[11] = Drug localization in lysosome of human HeLa cells at 1 uM incubated for 30 mins by wheat germ agglutinin alexa fluor 633 probe based analysis; format: ADME, subcellular; conditions: 0.5 h; how it was run: as §2
[12] = Photoactivation of the compound in PBS/ACN irradiation with visible light at 530 nm 150 mW cm2 incubated for 2 hrs by RP-HPLC analysis; parameters: dose or concentration left out as unconfirmed; conditions: buffer
How it was run: (§3)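 Caged compound (20 μM) with 4-dimethylaminopyridine internal standard (20 μM) in PBS/ACN 8:2 at 37 °C. First held 2 h in the dark for stability, then irradiated with a 470–750 nm LED centred at 530 nm while stirred. Release followed by RP-HPLC with formic acid/water–ACN gradients.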

[13] = Photoactivation of the compound in PBS/ACN incubated for 2 hrs by RP-HPLC analysis; conditions: buffer; how it was run: as §3
[14] = Drug localization in Endosome of human HeLa cells at 1 uM incubated for 30 mins by wheat germ agglutinin alexa fluor 633 probe based analysis; format: ADME, subcellular; conditions: 0.5 h; how it was run: as §2
HeLa [15] = test: Cytotoxicity against human HeLa cells assessed as reduction in cell viability at 100 uM incubated for 2 hrs under dark condition by MTT assay; format: functional, cell-based; how it was run: as §1
[16] = Induction of ROS generation in PBS buffer assessed as increase in superoxide anion radical level by measuring increase in DHR123 fluorescence intensity at 10 uM irradiated with 505 nm 100 mW/cm2 green light for 15 mins by DHR123 probe based analysis
[17] = Phototoxic index, ratio of IC50 for cytotoxicity against human HeLa cells assessed as reduction in cell viability incubated for 2 hrs under dark condition by MTT assay to IC50 for photocytotoxicity in human HeLa cells assessed as reduction in cell viability irradiated with 550 nm 4 mW/cm^-2 green-yellow […] and measured after 48 hrs by MTT assay; format: toxicity, cell-based; conditions: read-out: Ratio IC50
How it was run: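 Phototoxic index is dark IC50 divided by light IC50, HeLa MTT assay. Cells had 1 h compound in the dark, then 1 h dark or 550 nm LED (4 mW/cm2 pulsed, 7.2 J cm–2), then 48 h after medium change.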

[18] = Photocytotoxicity in human U-87 MG cells assessed as reduction in cell viability irradiated with 550 nm 4 mW/cm^-2 green-yellow LED light for […] and measured after 48 hrs by MTT assay; format: toxicity, cell-based, U-87MG ATCC; how it was run: as §1
[19] = Drug localization in mitochondria of human HeLa cells at 1 uM incubated for 30 mins by Mito-tracker green dye based confocal scanning microscopic analysis; format: ADME; conditions: 0.5 h
How it was run: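 Cells washed with DPBS and imaged live by confocal at 37 °C with 5% CO2: compound excited at 561 nm (detection 570–670 nm), MTG at 488 nm. Colocalization coefficients from 5 stacks of about 25 cells.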

U-87 MG [20] = test: Cytotoxicity against human U-87 MG cells assessed as reduction in cell viability incubated for 2 hrs under dark condition by resazurin assay; format: functional, cell-based; conditions: U-87MG ATCC
[21] = Drug localization in lysosome of human HeLa cells at 1 uM incubated for 30 mins by Lysotracker green dye based confocal scanning microscopic analysis; format: ADME, subcellular; conditions: 0.5 h; how it was run: as §2
U-87 MG [22] = test: Cytotoxicity against human U-87 MG cells assessed as reduction in cell viability incubated for 2 hrs under dark condition by MTT assay; format: functional, cell-based, U-87MG ATCC; how it was run: as §1
[23] = Drug accumulation in human HeLa cells assessed as mitochondrial localization at 2 uM incubated for 30 mins by Hoechst 33342 staining based live cell confocal microscopic analysis; format: ADME; conditions: 0.5 h
How it was run: (§4)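 Live HeLa cells (DMEM, 4.5 g/L glucose, 10% FBS, pen-strep) on glass-bottom dishes; 24 h after seeding, incubated 30 min at 37 °C with compound (1 or 2 μM) in DMEM + 10% FBS. Cells were washed three times with DPBS and imaged at 37 °C, 5% CO2 in phenol-red-free low-glucose DMEM. Excitation 561 nm, emission 570–670 nm. For co-staining, MitoTracker Green FM (0.1 μM) was co-incubated 30 min in nonsupplemented DMEM and excited at 488 nm.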

[24] = Drug accumulation in human HeLa cells assessed as mitochondrial localization at 1 uM incubated for 30 mins by Hoechst 33342 staining based live cell confocal microscopic analysis; format: ADME; conditions: 0.5 h; how it was run: as §4

Compound	Activity [2]	Drug uptake [4]	Activity [5]	Activity [8]	Activity [9]	Activity [12]	Activity [13]	IC50 (HeLa [15])	Activity [16]	selectivity ratio at 48 h [17]	also measured
CCN(CC)c1ccc2c(c1)O/C(=C(/C#N)c1cc[n+](CCC[N+](C)(C)C)cc1)C=C2C(C)OC(=O)CCCc1ccc(N(CCCl)CCCl)cc1.[Cl-].[Cl-] (stereo not drawn)	1.07e-05	Active	Active	< 0.01	0.09	Active	Active	41 µM	Active	3.7	Activity (HeLa [1]): Non-toxic; Activity (HeLa [3]): Non-toxic; Drug uptake [6]: Active; Drug uptake [7]: Active; Activity (HeLa [10]): Non-toxic; Drug uptake [11]: Active; Drug uptake [14]: Active
O=C(O)CCCc1ccccc1								> 100 µM			
CCCCCC[n+]1ccc(/C(C#N)=C2/C=C(C)c3ccc(N(CC)CC)cc3O2)cc1			Active						Active		
CCCCCC[n+]1ccc(/C(C#N)=C2/C=C(C(C)OC(=O)CCCc3ccc(N(CCCl)CCCl)cc3)c3ccc(N(CC)CC)cc3O2)cc1.[Cl-] (stereo not drawn)	1.3e-05	Active	Active	< 0.01	0.07	Active	Active	3.76 µM	Active	40	Activity (HeLa [1]): Non-toxic; IC50 at 48 h [18]: 0.12 µM; Activity (HeLa [3]): Non-toxic; Drug uptake [19]: Active; Activity (U-87 MG [20]): Active; Drug uptake [21]: Active; Activity (HeLa [10]): Non-toxic; IC50 (U-87 MG [22]): 6.72 µM
CCCCCC[n+]1ccc(/C(C#N)=C2/C=C(C(C)O)c3ccc(N(CC)CC)cc3O2)cc1.[Cl-] (stereo not drawn)			Active		0.26			27.2 µM	Active	40	Drug uptake [23]: Active
O=C(O)CCCc1ccc(N(CCCl)CCCl)cc1 [CHLORAMBUCIL]								> 100 µM			
CCCCCC[n+]1ccc(/C(C#N)=C2/C=C(C(C)OC(=O)CCCc3ccccc3)c3ccc(N(CC)CC)cc3O2)cc1.[Br-] (stereo not drawn)	3.89e-05	Active	Active	0.05	0.23	Active	Active	3.54 µM	Active	131	Drug uptake [24]: Active; Drug uptake [19]: Active; Drug uptake [21]: Active
